The text below walks through data of ChEMBL document CHEMBL4715833, “Design, synthesis, in-vitro, in-vivo and in-silico studies of pyrrolidine-2,5-dione derivatives as multitarget anti-inflammatory agents” (Eur J Med Chem, 2020).

Molecules are shown by their SMILES. Where a name gives a salt, the structure may show the parent alone.

A short description of experiment [1]: Inhibition of trypsin (unknown origin) using casein as substrate preincubated for 5 mins followed by substrate addition and measured after 20 mins. Further details: species or system Homo sapiens. The method, boiled down:
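Trypsin 0.06 mg/ml in 20 mM Tris-HCl pH 7.4 with compound at 31.25–1000 µg/ml, 5 min at 37 °C. 0.8% (w/v) casein added, 20 min further, stopped with 70% perchloric acid. After centrifugation, supernatant absorbance read at 217 nm against buffer blank. % inhibition against control; IC50 from plot; three runs.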

The species named for experiment [2] is Homo sapiens. Put plainly: Selectivity index, ratio of IC50 for sheep COX1 to IC50 for recombinant human COX2 expressed in baculovirus infected Sf21 cells. The method, boiled down: (§1)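 Enzymes activated for 5 min on ice with cofactor solution of 0.9 mM glutathione, hematin and 0.24 mM TMPD in 0.1 M Tris-HCl pH 8.0; COX-2 at 300 units/ml. Reaction started with 30 mM arachidonic acid stock, run 5 min, absorbance read at 570 nm. IC50 taken from inhibition-vs-concentration plots as means of three determinations. SI = IC50(COX-1)/IC50(COX-2).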

Experiment [3] addresses T1, Polyunsaturated fatty acid 5-lipoxygenase (Homo sapiens, UniProt P09917).
T1 sequence (P09917 whole entry): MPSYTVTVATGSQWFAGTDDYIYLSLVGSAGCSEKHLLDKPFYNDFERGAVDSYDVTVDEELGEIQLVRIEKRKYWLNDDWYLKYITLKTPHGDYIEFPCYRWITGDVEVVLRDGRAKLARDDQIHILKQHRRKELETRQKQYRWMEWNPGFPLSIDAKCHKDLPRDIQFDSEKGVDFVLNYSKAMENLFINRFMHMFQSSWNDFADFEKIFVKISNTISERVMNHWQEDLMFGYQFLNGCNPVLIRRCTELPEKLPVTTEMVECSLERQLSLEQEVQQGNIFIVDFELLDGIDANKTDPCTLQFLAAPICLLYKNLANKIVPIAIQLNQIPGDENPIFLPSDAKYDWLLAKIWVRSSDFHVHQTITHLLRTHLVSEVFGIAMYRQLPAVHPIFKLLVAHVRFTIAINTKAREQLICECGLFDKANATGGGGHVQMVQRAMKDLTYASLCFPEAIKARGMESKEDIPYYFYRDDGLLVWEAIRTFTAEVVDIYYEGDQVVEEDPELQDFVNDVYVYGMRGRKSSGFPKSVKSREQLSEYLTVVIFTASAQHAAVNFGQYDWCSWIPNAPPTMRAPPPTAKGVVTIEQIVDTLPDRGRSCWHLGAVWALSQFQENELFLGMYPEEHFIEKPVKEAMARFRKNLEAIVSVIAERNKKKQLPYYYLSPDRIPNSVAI
Put plainly: Inhibition of recombinant human 5LOX expressed in baculovirus infected Sf insect cells using linoleic acid as substrate preincubated for 5 mins followed by substrate addition.

For experiment [4], the target named is T2, Prostaglandin G/H synthase 1 (Ovis aries, UniProt P05979).
T2 sequence (P05979 whole entry): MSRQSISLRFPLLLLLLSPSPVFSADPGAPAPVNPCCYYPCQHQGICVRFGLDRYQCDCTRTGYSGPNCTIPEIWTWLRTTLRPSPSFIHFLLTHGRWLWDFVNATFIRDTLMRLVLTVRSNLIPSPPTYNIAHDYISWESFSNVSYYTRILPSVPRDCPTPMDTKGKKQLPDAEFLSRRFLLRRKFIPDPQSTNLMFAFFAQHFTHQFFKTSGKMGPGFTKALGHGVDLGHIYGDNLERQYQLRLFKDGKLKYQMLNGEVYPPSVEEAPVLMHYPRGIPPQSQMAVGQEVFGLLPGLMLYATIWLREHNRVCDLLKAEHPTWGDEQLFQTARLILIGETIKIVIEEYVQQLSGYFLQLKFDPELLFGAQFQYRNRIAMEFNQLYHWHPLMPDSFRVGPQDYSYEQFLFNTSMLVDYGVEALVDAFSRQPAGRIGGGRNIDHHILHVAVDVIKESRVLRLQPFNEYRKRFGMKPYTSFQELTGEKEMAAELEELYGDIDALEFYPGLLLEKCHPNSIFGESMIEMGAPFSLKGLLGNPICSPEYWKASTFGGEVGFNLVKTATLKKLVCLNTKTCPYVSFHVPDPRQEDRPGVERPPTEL
Kind of experiment: Inhibition of sheep COX1 using arachidonic acid as substrate preincubated for 5 mins followed by substrate addition and measured after 5 mins by UV-visible spectrophotometric method. The method, boiled down:
as §1

A short description of experiment [5]: Antiinflammatory activity assessed as inhibition of heat-induced albumin denaturation preincubated for 20 mins followed by heating at 51 degC and measured after 3 mins by UV-vis spectrophotometric method.
Experiment [6] deals with Mus musculus. Kind of experiment: Antiinflammatory activity against carrageenan-induced paw edema in Swiss mouse assessed as inhibition of paw edema at 100 mg/kg administered 30 mins prior to carrageenan challenge and measured after 3 hrs by […]-method (reference value: 11.41 +/- 3.069%). Type of experiment: functional. The settings on record: time 3.5 hrs. On the technique in general: Carrageenan injected into the paw causes an acute inflammation.

Experiment [7] concerns Mus musculus. Put plainly: Antiinflammatory activity against carrageenan-induced paw edema in Swiss mouse assessed as inhibition of paw edema at 100 mg/kg administered 30 mins prior to carrageenan challenge and measured after 4 hrs by […]-method (reference value: 14.46 +/- 1.568%). In kind it is functional. The settings on record: time 4.5 hrs.
Experiment [8] deals with Mus musculus. Put plainly: Antiinflammatory activity against carrageenan-induced paw edema in Swiss mouse assessed as inhibition of paw edema at 100 mg/kg administered 30 mins prior to carrageenan challenge and measured after 2 hrs by […]-method (reference value: 7.39 +/- 2.475%). Type of experiment: functional. The settings on record: time 2.5 hrs.
The test system of experiment [9] is Mus musculus. Kind of experiment: Antiinflammatory activity against carrageenan-induced paw edema in Swiss mouse assessed as inhibition of paw edema at 100 mg/kg administered 30 mins prior to carrageenan challenge and measured after 1 hr by […]-method (reference value: 7.66 +/- 3.753%). In kind it is functional. The settings on record: 1.5 h, time 90 min.

Experiment [10] concerns Mus musculus. Kind of experiment: Antiinflammatory activity in leukotriene-induced paw edema in Balb/c mouse assessed as inhibition of paw edema at 25 mg/kg, ip administered 1 hr prior to leukotriene challenge and measured after 3 hrs relative to control. Type of experiment: functional. The procedure, abridged: (§2)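 BALB/c mice of either sex (30–35 g), 8 per group, dosed i.p. with 10% DMSO, reference drug or compound (100 mg/kg). After 1 h, subplantar irritant: PGE2 0.01 µg/ml, bradykinin 20 µg/ml, histamine 0.1 ml of 1 mg/ml, or leukotriene 10 µg/ml.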

The test system of experiment [11] is Mus musculus. Put plainly: Antiinflammatory activity against carrageenan-induced paw edema in Swiss mouse assessed as inhibition of paw edema at 100 mg/kg administered 30 mins prior to carrageenan challenge and measured after 5 hrs by […]-method (reference value: 7.31 +/- 3.204%). Type of experiment: functional. The settings on record: time 5.5 hrs.

Experiment [12] concerns Mus musculus. Kind of experiment: Antiinflammatory activity in histamine-induced paw edema in Balb/c mouse assessed as inhibition of paw edema at 1 mg/kg, ip administered 1 hr prior to histamine challenge and measured after 1 hr relative to control. In kind it is functional. The settings on record: time 2 hrs. The procedure, abridged:
as §2

Experiment [13] has as its system Mus musculus. Put plainly: Antiinflammatory activity in PGE2-induced paw edema in Balb/c mouse assessed as inhibition of paw edema at 50 mg/kg, ip administered 1 hr prior to PGE2 challenge and measured up to 5 hrs relative to control. In kind it is functional. The settings on record: time 2-6 hrs. The method, boiled down: as §2

Turning to `NS(=O)(=O)c1ccc(N2C(=O)CC(CC(=O)c3ccccn3)C2=O)cc1` (centres undefined), the IC50 came to 13.4 µM in experiment [1], 0.81 µM in [3] and 43.7 µM in experiment [4]. In addition, the Ratio IC50 in experiment [2] came out at 4.88.
As to `NS(=O)(=O)c1ccc(N2C(=O)CC(C3CCCCCC3=O)C2=O)cc1` (centres undefined), in experiment [2], the Ratio IC50 turned out to be 2.36. In addition, the results for the concentration for half-maximal inhibition (IC50) in [3] and in [4] were 16.1 µM and 49.1 µM, respectively.
As for `O=C(O)Cc1ccccc1Nc1c(Cl)cccc1Cl` [DICLOFENAC], inhibition in [1] was half-maximal at 42.7 µM (IC50).
For `O=C1CCCCC1C1CC(=O)N(c2ccccc2)C1=O` (centres undefined), the IC50 in [1] is 66.3 µM; in experiment [3], 78.3 µM; in experiment [4] it was 65.6 µM. The Ratio IC50 in [2] came to 1.45.
`NS(=O)(=O)c1ccc(N2C(=O)CC(C3CCCCC3=O)C2=O)cc1` (centres undefined): in experiment [2], the Ratio IC50 was 2.04. Also, the half-maximal inhibitory concentration (IC50) in experiment [3] came out at 21.3 µM; in experiment [4], 43.4 µM.
`O=C1CCOCC1C1CC(=O)N(c2ccccc2)C1=O` (centres undefined): the IC50 in experiment [1] was 117 µM; in experiment [3] it was 26.8 µM; in experiment [4] it was 48.9 µM. Besides, the Ratio IC50 in experiment [2] turned out to be 0.86.
In the case of `COc1ccc(C(=O)CC2CC(=O)N(c3ccc(S(N)(=O)=O)cc3)C2=O)cc1` (centres undefined), the half-inhibitory concentration (IC50) in [1] was found to be 14.9 µM; in experiment [3] it was 4.74 µM; in experiment [4], 39.2 µM; in experiment [5] it was 24.9 µM. For the same compound, in experiment [2], the Ratio IC50 came to 18.7.
As for `CC(=O)C(C)(C)C1CC(=O)N(c2ccccc2)C1=O` (centres undefined), the IC50 in [1] turned out to be 88.7 µM; in experiment [3], 53.4 µM; in [4], 39.3 µM. The Ratio IC50 in experiment [2] is 0.73.
The like results for `O=C1CCCCC1C1CC(=O)N(c2ccc(Br)cc2)C1=O` (centres undefined) were, in that order, 99.9 µM, 130 µM, 186 µM and 1.64.
In the case of `CC(=O)Oc1ccccc1C(=O)O` [ASPIRIN], the inhibition in vivo at 100 mg/kg amounted to 53.3% in [6]; 56.9% in experiment [7]; 54.6% in experiment [8]; 47.5% in [9]; 57.6% in experiment [11]. The inhibition in vivo at 25 mg/kg in experiment [10] is 77.4%.
`CN(C)CCC(c1ccc(Cl)cc1)c1ccccn1` (centres undefined) [CHLORPHENIRAMINE MALEATE]: the inhibition in vivo at 1 mg/kg in [12] stood at 71.8%.
Turning to `NS(=O)(=O)c1ccc(N2C(=O)CC(CC(=O)c3ccc(Cl)cc3)C2=O)cc1` (centres undefined), the IC50 in experiment [1] worked out at 21.5 µM; in experiment [3], 12.6 µM; in experiment [4], 68.8 µM. Moreover, the Ratio IC50 in experiment [2] was determined as 10.9.
Consider `Cc1ccc(-c2cc(C(F)(F)F)nn2-c2ccc(S(N)(=O)=O)cc2)cc1` [CELECOXIB], for which the inhibition in vivo at 50 mg/kg in experiment [13] was found to be 65.9%.
`NS(=O)(=O)c1ccc(N2C(=O)CC(CC(=O)c3ccccc3)C2=O)cc1` (centres undefined): the IC50 in experiment [1] is 45.6 µM; in experiment [3], 5.29 µM; in experiment [4] it was 48.7 µM. Besides, the Ratio IC50 in experiment [2] stood at 11.5.
`O=C1CCCC1C1CC(=O)N(c2ccccc2)C1=O` (centres undefined): the IC50 turned out to be 85.5 µM in experiment [1], 98.5 µM in experiment [3], 30.3 µM in experiment [4] and 97.2 µM in [5]. In experiment [2], the Ratio IC50 is 0.58.
For the compound `CC1CCC(=O)C(C2CC(=O)N(Cc3ccccc3)C2=O)C1` (centres undefined), the IC50 in [1] was determined as 63.5 µM; in experiment [3], 56.2 µM; in [4] it was 51.5 µM. The Ratio IC50 in [2] is 2.35.
As to `CC(=O)CC1CC(=O)N(c2ccccc2)C1=O` (centres undefined), the results for the IC50 in experiment [1], in experiment [3] and in experiment [4] were 151 µM, 62.4 µM and 33.3 µM, respectively. Moreover, in [2], the Ratio IC50 stood at 0.52.
In the case of `O=C1CCCCCC1C1CC(=O)N(c2ccccc2)C1=O` (centres undefined), the IC50 is 63.1 µM in experiment [1], 18.4 µM in experiment [3] and 65.6 µM in [4]. The Ratio IC50 in experiment [2] is 1.66.
`CC1CCC(=O)C(C2CC(=O)N(c3ccccc3)C2=O)C1` (centres undefined): the half-inhibitory concentration (IC50) in [1] is 77.1 µM; in [3], 69.2 µM; in [4], 53 µM. In addition, the Ratio IC50 in experiment [2] worked out at 0.93.

What is called IC50 is the concentration at which inhibition is half-maximal. What is called inhibition in vivo is the change of the read-out against control, counted positive when it falls.
